# Assay outcomes as filed in PubChem.
# FXIa inh – factor XIa (human) inhibition. purified FXIa, Boc-Glu-Ala-Arg-AMC fluorogenic substrate. inhibition, % at 5 µM. 220,000 compounds, 0.14% hits;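 active means inhibition of at least 40%; inactive means inhibition below 40%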;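 further: fluorescence of freed AMC excited at 355 nm; 0% = enzyme without compound and 100% = no enzyme blank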
# Target sequence (P03951 19-387 limits assumed): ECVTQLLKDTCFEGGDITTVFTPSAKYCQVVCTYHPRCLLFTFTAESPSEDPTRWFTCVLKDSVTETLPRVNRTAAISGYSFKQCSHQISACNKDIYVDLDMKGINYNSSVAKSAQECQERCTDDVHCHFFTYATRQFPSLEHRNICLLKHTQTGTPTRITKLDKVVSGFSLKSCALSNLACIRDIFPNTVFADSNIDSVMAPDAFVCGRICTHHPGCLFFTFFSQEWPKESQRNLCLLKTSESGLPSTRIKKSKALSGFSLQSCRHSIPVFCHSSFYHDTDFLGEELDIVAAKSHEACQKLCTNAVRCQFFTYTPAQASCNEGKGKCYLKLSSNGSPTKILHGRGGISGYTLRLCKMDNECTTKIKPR
# Target sequence (P03951 388-625 limits assumed): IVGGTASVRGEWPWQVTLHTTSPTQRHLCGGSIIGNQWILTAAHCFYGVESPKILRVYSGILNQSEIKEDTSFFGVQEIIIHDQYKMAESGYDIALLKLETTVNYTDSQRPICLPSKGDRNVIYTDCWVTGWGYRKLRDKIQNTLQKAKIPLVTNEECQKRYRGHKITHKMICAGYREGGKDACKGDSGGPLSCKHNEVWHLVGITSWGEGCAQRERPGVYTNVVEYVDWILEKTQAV
# CTSL1 counter – blocks F. hepatica cathepsin L1 in PFM18AAP counter-screen; recombinant F. hepatica cathepsin L1, Z-Leu-Arg-MCA fluorescence; inhibition, % at 5.96 µM; 300,000 compounds, 0.49% hits;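 active means inhibition above the mean of all tested compounds plus 3 SD, set per screening campaign, cut at about 17% in these data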;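 further: 0% = plate median of test compound wells and 100% = 1 µM Z-Phe-Ala-diazomethylketone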
# FXIIa inh – inhibitors of human coagulation factor XIIa; inhibition, % at 5 µM; purified FXIIa, Boc-QGR-AMC fluorogenic substrate, 2 h; AID 800; 220,000 compounds, 0.3% hits; P00748; in the data active means inhibition above about 40%;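 further: 0% = enzyme with no compound and 100% = blank without enzyme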
# hK5 inh – inhibitors of human kallikrein 5. Q9Y337. 210,000 compounds, 0.59% hits. recombinant hK5, fluorogenic AMC substrate cleavage. inhibition, % at 5 µM;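 active means inhibition of 40% or more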;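 further: 0% = enzyme controls without compound and 100% = no-enzyme blanks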
# Rce1 inhib – yeast Ras-converting enzyme inhibition; calls only; yeast membranes, quenched prenylated peptide cleavage fluorescence; 290,000 compounds, 0.27% hits;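 active means fall in fluorescence gain of 50% or more versus controls, with final raw signal at or below 3038400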;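 further: plate controls were neutral control wells for no effect and wells lacking membranes for full effect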
# thrombin 1536 – thrombin (human) inhibition; P00734; alpha-thrombin, Boc-VPR-AMC fluorogenic substrate cleavage; inhibition, % at 5 µM; 220,000 compounds, 0.26% hits;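 active means inhibition at or above 40%; inactive means inhibition below 40%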;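 further: 0% = enzyme with no compound and 100% = wells without enzyme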
#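 System: Human alpha-thrombin protein | Medium: pH 7.5 Tris (50 mM) with NaCl 150 mM, Tween 20 0.05% | Times: Enzyme reaction carried out at room temperature | Detection: AMC fluorescence, 355/460 nm | Evaluation: Percent inhibition scaled between no-compound controls and no-enzyme blanks | Benchmarks: Enzyme without compound as high, wells lacking enzyme as low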
# * hit, by the source's call; i = inactive; / = not tested or not shown; + = active, no number. In the library only some 1.4% were active in any assay of this set; here they are far more common.
SMILES,FXIa inh,CTSL1 counter,FXIIa inh,hK5 inh,Rce1 inhib,thrombin 1536
COc1ccc(-n2nc(C(=O)N3CCC(N4CCCCC4)CC3)c3c4ccccc4n(C)c3c2=O)cc1,/,19.0*,/,/,i,/
O=C1c2ccc(-c3ccc4c(c3)C(=O)N(CCO)C4=O)cc2C(=O)N1CCO,53.1*,14.1,25.0,45.5*,i,9.5
CCCCc1cc(=O)oc2cc(OCC(=O)N3CCOCC3)ccc12,/,-2.9,/,/,+,/
CCOC(=O)c1c(NC(=O)COC(=O)Cn2cnc3ccccc32)sc(C)c1C,4.3,-9.0,-5.5,9.9,i,-3.7
CC(C)(C)C1CCc2c(sc3ncn(N)c(=N)c23)C1 (stereo unspecified),-4.4,5.3,-1.0,2.5,i,-5.1
CC1CCN(Cc2c(C(=O)N/N=C/c3cccc(C(F)(F)F)c3)nnn2-c2nonc2N)CC1,/,2.5,/,/,+,/
COc1ccc(Oc2ccccc2C=O)cc1,3.7,0.1,19.7,50.6*,i,19.6
COc1ccc2cc(C(=O)C3CCCN(C(=O)c4ccnn4C)C3)ccc2c1 (stereo unspecified),5.0,0.7,4.8,3.1,i,-1.0
Cc1cc(C)n2cc(CSc3nnnn3-c3ccccc3C)nc2n1,-1.2,0.9,0.6,-7.4,i,-4.3
COc1cccc(N(CC(=O)NC2CCCCC2)C(=O)c2snc(C(N)=O)c2N)c1,/,-1.2,/,/,i,/
O=C(Cn1c(/C=C/c2ccccc2)nc2ccccc21)Nc1ccc(F)cc1,20.6,-0.6,40.3*,15.9,i,10.0
CC1(C)CC2CC(C)(CN2CC(O)c2ccccc2)C1 (stereo unspecified),/,0.7,/,/,i,/
CCOC(=O)c1nnc(-c2cccs2)nc1NC(C)C,-0.2,3.9,1.5,114.7*,i,3.9
C=CCn1c(SCc2c(C)noc2C)nc2cc(C(=O)O)ccc2c1=O,10.9,-0.9,21.4,20.9,i,46.1*
Cc1c(OCC(=O)N2CCC(C(=O)O)CC2)ccc2c3c(c(=O)oc12)CCC3,/,-0.5,/,/,i,/
CC(C)C[C@H](N)c1nnc(S(=O)(=O)Cc2ccc(F)cc2)o1,4.8,53.8*,13.3,-27.4,i,-3.6
Cc1ccc(NC(=O)CN(C)C(=O)COc2cccc3cccnc23)cc1,-6.8,1.8,4.1,-16.3,i,-5.9
c1ccc(N2CCN(c3nc4ccccc4n4cnnc34)CC2)cc1,3.6,1.6,12.7,0.5,i,-4.9
O=C(CCCN1C(=O)CCC1=O)Nc1ccc(Br)cc1F,-0.8,-0.2,16.0,61.5*,i,10.2
COc1ccc(/C=N/NC(=O)C2COc3ccccc3O2)cc1OC (stereo unspecified),0.0,4.9,8.6,0.8,i,-4.3
O=C(NCc1ccc2c3c(cccc13)C(=O)N2)c1cccs1,56.6*,/,41.7*,56.2*,i,8.2
Cc1cccc(Nc2nnc(SCC(=O)Nc3cccnc3Cl)s2)c1,-6.8,27.0*,6.3,-10.3,i,1.7
CCN(CC)C(=O)CP(=O)(c1ccccc1)c1ccccc1,4.0,4.7,12.7,-11.0,/,0.2
COc1ccc(S(=O)(=O)Nc2ccc(-c3ccc4nncn4n3)cc2)c(OC)c1,/,-1.8,/,/,i,/
NC(=O)CC(NC(=O)Cc1ccc(Cl)cc1)c1ccc(NCCOc2ccccc2)c([N+](=O)[O-])c1 (stereo unspecified),/,-1.7,/,/,i,/
SMILES,FXIa inh,CTSL1 counter,FXIIa inh,hK5 inh,Rce1 inhib,thrombin 1536
O=C(CSc1ccc2nnc(CCNC(=O)c3ccccc3)n2n1)NC1CCCC1,/,2.7,/,/,i,/
Cc1ccc(CSC2=NCCN2C(=O)c2ccco2)cc1,-9.7,1.8,0.5,41.3*,i,-5.0
CCc1ccc(CCC(=O)Nc2ccc(C(=O)O)cc2)o1,/,-0.3,/,/,i,/
Cc1ccc([N+](=O)[O-])cc1NC(=S)NCCc1ccccc1,/,57.9*,/,/,i,/
COCCN1CCN(C(=O)C2CCC(=O)N(Cc3cccc(C(F)(F)F)c3)C2)CC1 (stereo unspecified),/,/,/,/,i,/
O=C(NCCc1ccco1)C(=O)NCC1OCCCN1S(=O)(=O)c1cc(F)ccc1F (stereo unspecified),/,-0.3,/,/,i,/
Cc1cc(C)cc(NC(=O)CSc2nnc(-c3ccccc3C)o2)c1,6.1,3.1,-5.3,53.5*,i,17.2
Cc1ccc(N2CCN(C(=O)CN3C(=O)c4ccccc4C3=O)CC2)cc1,-4.6,20.6*,-3.4,-3.0,i,1.5
CCC(CC)C(=O)Nc1ccc(C(=O)Nc2cc(C)on2)cc1,7.8,-1.5,-1.8,-19.4,i,-4.0
Cc1ccc(Nc2nc(-c3sc(NC(=O)c4ccco4)nc3C)cs2)cc1,14.1,3.4,16.4,53.5*,i,10.8
CCOc1ccc(OCC)c(NC(=O)CCS(=O)(=O)c2ccc(Br)s2)c1,-5.2,-7.7,5.0,-4.0,i,43.3*
O=C(O)c1cccc(N=C2NC(=O)C(CO)(CO)S2)c1,/,-2.2,/,/,i,/
CCOc1ccccc1CNC(=O)C1Cc2cc(S(=O)(=O)N3CCCCC3)ccc2N1C(C)=O (stereo unspecified),/,-2.9,/,/,i,/
CCOc1cc(C2C3=C(CCCC3=O)N(CCC(=O)O)C3=C2C(=O)CCC3)ccc1OS(=O)(=O)c1ccc(C)cc1,-3.6,1.8,0.9,-23.4,i,-3.7
COc1ccc(C(=O)NC2CCCCC2)cc1OC1CCN(C(C)C)CC1,/,2.7,/,/,i,/
COc1ccc(C2=NN(CC(=O)NCC(OC)OC)C(=O)CC2)cc1,/,-2.6,/,/,i,/
O=C1C(Cl)=C(N2CCOCC2)C(=O)N1c1cccc(Cl)c1,-2.1,57.3*,13.0,-2.8,i,-0.9
C#CCn1c(-c2cccs2)nc2ccccc21,-3.9,-5.6,3.5,-8.2,i,-11.7
O=c1[nH]c(=O)n(Cc2ccco2)c2c1C(C(F)(F)F)(C(F)(F)F)N=C(c1ccc(F)cc1)N2,-2.6,4.2,3.8,4.4,i,-2.7
COc1ccc(C2C(C(C)=O)=C(O)C(=O)N2c2nccs2)cc1OC (stereo unspecified),10.9,-2.0,50.4*,56.6*,i,23.4
O=[N+]([O-])c1ccc(-c2cnc(SCc3ccccc3Cl)[nH]2)cc1,11.4,0.1,20.4,8.4,i,4.3
O=[N+]([O-])c1cc([N+](=O)[O-])c(Oc2cc(Cl)ccc2Cl)cc1NC1CCCCCCC1,/,-1.0,/,/,i,/
O=C(CC(c1ccc(F)cc1)c1ccco1)N1CCCC1 (stereo unspecified),1.5,35.7*,9.6,2.8,i,-2.5
Cc1nonc1OC(C)CNCCNc1ccc([N+](=O)[O-])cc1 (stereo unspecified),-9.7,0.0,43.4*,8.3,i,2.2
